Source: ChEMBL document CHEMBL4382240, “Discovery of novel 2,5-dihydroxyterephthalamide derivatives as multifunctional agents for the treatment of Alzheimer's disease” (Bioorg Med Chem, 2018)
pIC50: −log10 of the molar value. The source made the active and inactive calls. No cut-off for these calls is given here.

Tests used:
[1] = Anti-inflammatory activity in […] cells assessed as inhibition of LPS-stimulated NO release at 10 uM preincubated for 30 mins followed by LPS stimulation and measured after 24 hrs by Griess reagent based assay relative to control; type: functional; details: BV-2
Summary of the method: (§1)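 BV-2 cells cultured 24 h in DMEM (10% FBS, glutamine, pyruvate, pen/strep) at 37 °C, 5% CO2. Compound (DMSO stock diluted in PBS) added 30 min before LPS (1.0 µg/mL), then 24 h. Nitrite in supernatant measured by Griess reagent for 10 min at room temperature, A540, against a NaNO2 standard curve. Triplicate wells; mean ± SD of three independent experiments.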

[2] = Cytotoxicity against […] cells assessed as decrease in cell viability up to 10 uM preincubated for 30 mins followed by LPS stimulation and measured after 24 hrs by MTT assay; type: cell-based
Summary of the method: (§2)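 BV-2 cells grown 24 h, then treated with compound (0.5, 2.5, 10.0 µM) for 30 min, with or without LPS (1.0 µg/mL), for a further 24 h. MTT (5 mg/mL) added for 4 h, formazan dissolved in DMSO, A490 read. Viability given as percent of untreated cells. Triplicate wells; three independent experiments.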

Homo sapiens [3] = species on record: Homo sapiens; assay: Anti-inflammatory activity in […] cells assessed as inhibition of LPS-stimulated TNFalpha release preincubated for 30 mins followed by LPS stimulation and measured after 24 hrs by ELISA; type: functional, cell-based
Summary of the method: (§3)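 Confluent BV-2 cells in DMEM preincubated 30 min with compound, tested over 0.5–10 µM, then stimulated with LPS (1.0 µg/mL) for 24 h. Released TNF-α measured by ELISA following kit instructions. Triplicate wells; mean ± SD of three independent experiments.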

[4] = Anti-inflammatory activity in […] cells assessed as inhibition of LPS-stimulated TNFalpha release at 2.5 uM preincubated for 30 mins followed by LPS stimulation and measured after 24 hrs by ELISA relative to control; type: functional; details: BV-2; summary of the method: as §3
[5] = Effect on NO release in […] cells up to 10 uM after 24 hrs by Griess reagent based assay; type: ADME, cell-based
Summary of the method: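 BV-2 cells in DMEM treated with compound alone, without LPS, up to 10 µM. Nitrite in culture supernatant measured by Griess reagent (A540) against a NaNO2 standard curve. Mean ± SD of three independent experiments.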

[6] = Cytotoxicity against […] cells assessed as decrease in cell viability up to 10 uM measured after 24 hrs by MTT assay; type: cell-based; summary of the method: as §2
[7] = Antioxidant activity assessed as trolox equivalent of APPH-induced radical scavenging activity at 5 uM preincubated for 15 mins followed by AAPH addition measured every minute for 90 mins by ORAC fluorescein assay; type: functional
Summary of the method: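 ORAC-FL in 75 mM phosphate buffer, pH 7.4. Fluorescein (150 nM final) and sample (tested at 1–10 µM) incubated 15 min at 37 °C. AAPH (12 mM final) then added, and fluorescence (ex 485/em 535 nm) read every minute for 90 min. Trolox standard 1–8 µM; result expressed as µM Trolox equivalent per µM compound. Duplicate wells; three independent experiments.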

[8] = biological target: T1, Amyloid-beta precursor protein (Homo sapiens, UniProt P05067); assay: Inhibition of human amyloid beta (1 to 42) self-induced aggregation at 25 uM after 24 hrs by Thioflavin T based fluorometric assay relative to control
Summary of the method: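 Aβ1-42 (25 µM final) incubated with compound (25 µM final) in 50 mM phosphate buffer, pH 7.4, for 24 h at 37 °C under a sealing film. ThT (5 µM) in 50 mM glycine-NaOH, pH 8.5, then added and fluorescence measured. Triplicate; mean ± SD of three independent experiments.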

[9] = Anti-inflammatory activity in […] cells assessed as inhibition of LPS-stimulated TNFalpha release at 10 uM preincubated for 30 mins followed by LPS stimulation and measured after 24 hrs by ELISA relative to control; type: functional; details: BV-2; summary of the method: as §3
[10] = biological target: T1, Amyloid-beta precursor protein; assay: Inhibition of human amyloid beta (1 to 42) self-induced aggregation after 24 hrs by Thioflavin T based fluorometric assay
Summary of the method: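 Self-induced Aβ1-42 aggregation (25 µM peptide) in phosphate buffer, pH 7.4, for 24 h at 37 °C with varying compound concentrations. Aggregation read by ThT fluorescence (5 µM ThT, glycine-NaOH pH 8.5).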

Homo sapiens [11] = species on record: Homo sapiens; assay: Anti-inflammatory activity in […] cells assessed as inhibition of LPS-stimulated TNFalpha release at 0.5 uM preincubated for 30 mins followed by LPS stimulation and measured after 24 hrs by ELISA; type: functional, cell-based; summary of the method: as §3
[12] = Effect on TNFalpha release in […] cells up to 10 uM after 24 hrs by ELISA; type: ADME, cell-based
Summary of the method: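 BV-2 cells exposed to compound up to 10 µM with no added LPS. TNF-α in the medium measured by ELISA. Mean ± SD of three independent experiments.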

Acetylcholinesterase [13] = biological target: Acetylcholinesterase (Electrophorus electricus, UniProt O42275); assay: Inhibition of electric eel AChE using acetylthiocholine iodide as substrate after 15 mins by Ellman's method
Homo sapiens [14] = species on record: Homo sapiens; assay: Anti-inflammatory activity in […] cells assessed as inhibition of LPS-stimulated NO release preincubated for 30 mins followed by LPS stimulation and measured after 24 hrs by Griess reagent based assay; type: functional, cell-based
Butyrylcholinesterase = Butyrylcholinesterase (Rattus norvegicus, UniProt Q9JKC1); assay: Inhibition of rat serum BuChE using butyrylthiocholine iodide as substrate after 15 mins by Ellman's method; type: ADME
[15] = Anti-inflammatory activity in […] cells assessed as inhibition of LPS-stimulated NO release at 2.5 uM preincubated for 30 mins followed by LPS stimulation and measured after 24 hrs by Griess reagent based assay relative to control; type: functional; details: BV-2; summary of the method: as §1
Acetylcholinesterase [16] = biological target: T2, Acetylcholinesterase (Rattus norvegicus, UniProt P37136); assay: Inhibition of rat cortex AChE using acetylthiocholine iodide as substrate after 15 mins by Ellman's method
T2 sequence (P37136 whole entry): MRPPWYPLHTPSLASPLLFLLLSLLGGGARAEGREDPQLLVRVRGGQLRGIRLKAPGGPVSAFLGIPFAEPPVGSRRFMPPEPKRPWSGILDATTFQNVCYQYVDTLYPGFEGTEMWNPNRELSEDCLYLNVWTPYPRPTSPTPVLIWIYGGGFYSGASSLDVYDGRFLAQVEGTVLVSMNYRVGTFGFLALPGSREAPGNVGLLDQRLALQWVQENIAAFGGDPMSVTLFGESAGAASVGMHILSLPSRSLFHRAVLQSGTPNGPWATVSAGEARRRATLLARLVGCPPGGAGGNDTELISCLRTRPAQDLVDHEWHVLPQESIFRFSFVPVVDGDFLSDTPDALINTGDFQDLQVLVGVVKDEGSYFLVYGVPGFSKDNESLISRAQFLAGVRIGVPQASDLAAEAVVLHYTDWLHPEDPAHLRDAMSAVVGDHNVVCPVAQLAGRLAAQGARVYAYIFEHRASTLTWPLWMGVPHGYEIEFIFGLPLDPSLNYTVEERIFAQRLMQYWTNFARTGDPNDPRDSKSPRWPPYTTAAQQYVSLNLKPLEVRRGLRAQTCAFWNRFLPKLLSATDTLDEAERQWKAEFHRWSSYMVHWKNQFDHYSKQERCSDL

[17] = Disaggregation of Cu2+ induced preformed fibrils of human amyloid beta (1 to 42) at 25 uM after 24 hrs by Thioflavin T based fluorometric assay relative to control
Summary of the method: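 Aβ1-42 (25 µM) with Cu2+ (25 µM) in HEPES buffer pre-aggregated 24 h at 37 °C. Compound (25 µM) then added for a further 24 h at 37 °C. Fibril content measured by ThT fluorescence (glycine-NaOH, pH 8.5). Triplicate; three independent experiments.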

[18] = Inhibition of Cu2+ induced human amyloid beta (1 to 42) aggregation at 25 uM after 24 hrs by Thioflavin T based fluorometric assay relative to control
Summary of the method: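 Aβ1-42 (25 µM) and Cu2+ (25 µM) in HEPES buffer (20 mM, pH 6.6, 150 mM NaCl), with or without compound (25 µM final), incubated 24 h at 37 °C. ThT (5 µM) in glycine-NaOH, pH 8.5, added and fluorescence read. Triplicate; three independent experiments.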

[19] = biological target: T1, Amyloid-beta precursor protein; assay: Disaggregation of self-induced preformed fibrils of human amyloid beta (1 to 42) at 25 uM after 24 hrs by Thioflavin T based fluorometric assay relative to control
Summary of the method: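 Aβ1-42 diluted in HEPES buffer (20 mM, pH 6.6, 150 mM NaCl) and pre-aggregated 24 h at 37 °C. Compound (25 µM) then added for another 24 h at 37 °C on a sealed plate. Remaining fibrils read by ThT fluorescence in glycine-NaOH, pH 8.5. Triplicate; three independent experiments.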

[20] = Effective permeability of the compound in PBS/EtOH at 100 ug/ml after 18 hrs by PAMPA; type: ADME; details: read-out: Peff
Acetylcholinesterase [21] = biological target: Acetylcholinesterase (Homo sapiens, UniProt P22303); assay: Inhibition of acetylcholinesterase (unknown origin)
Acetylcholinesterase [22] = biological target: T2, Acetylcholinesterase; assay: Inhibition of rat AChE
Summary of the method: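 Ellman assay using 5% rat cortex homogenate, preincubated 5 min with iso-OMPA (4.0 mmol/L) to block BuChE. Acetylthiocholine iodide (1 mmol/L) with inhibitor dilutions in phosphate buffer ([…], pH 7.40), incubated 15 min at 37 °C. Stopped with 0.2% DTNB, absorbance read at 405 nm. IC50 as mean of three independent experiments, each in triplicate.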

T1 sequence (P05067 whole entry): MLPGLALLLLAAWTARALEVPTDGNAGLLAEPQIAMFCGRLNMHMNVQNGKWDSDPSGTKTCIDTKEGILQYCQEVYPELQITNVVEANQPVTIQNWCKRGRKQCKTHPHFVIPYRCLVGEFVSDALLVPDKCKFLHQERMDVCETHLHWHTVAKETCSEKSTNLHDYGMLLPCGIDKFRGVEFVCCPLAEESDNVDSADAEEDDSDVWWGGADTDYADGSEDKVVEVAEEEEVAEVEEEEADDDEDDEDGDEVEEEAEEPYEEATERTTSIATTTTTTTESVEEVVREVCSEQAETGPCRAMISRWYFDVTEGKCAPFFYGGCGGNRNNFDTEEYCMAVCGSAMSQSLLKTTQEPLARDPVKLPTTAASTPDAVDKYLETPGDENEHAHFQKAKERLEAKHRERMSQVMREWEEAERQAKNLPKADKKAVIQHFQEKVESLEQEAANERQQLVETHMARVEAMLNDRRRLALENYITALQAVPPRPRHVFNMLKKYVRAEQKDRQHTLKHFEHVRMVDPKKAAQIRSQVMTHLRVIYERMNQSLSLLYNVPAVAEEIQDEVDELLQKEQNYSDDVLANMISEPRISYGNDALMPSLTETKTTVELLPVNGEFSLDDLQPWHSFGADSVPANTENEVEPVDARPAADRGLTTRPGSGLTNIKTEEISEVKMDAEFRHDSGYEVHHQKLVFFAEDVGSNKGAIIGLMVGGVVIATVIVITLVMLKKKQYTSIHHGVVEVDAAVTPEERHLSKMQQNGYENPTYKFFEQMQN
Sequence of Butyrylcholinesterase (Q9JKC1 whole entry): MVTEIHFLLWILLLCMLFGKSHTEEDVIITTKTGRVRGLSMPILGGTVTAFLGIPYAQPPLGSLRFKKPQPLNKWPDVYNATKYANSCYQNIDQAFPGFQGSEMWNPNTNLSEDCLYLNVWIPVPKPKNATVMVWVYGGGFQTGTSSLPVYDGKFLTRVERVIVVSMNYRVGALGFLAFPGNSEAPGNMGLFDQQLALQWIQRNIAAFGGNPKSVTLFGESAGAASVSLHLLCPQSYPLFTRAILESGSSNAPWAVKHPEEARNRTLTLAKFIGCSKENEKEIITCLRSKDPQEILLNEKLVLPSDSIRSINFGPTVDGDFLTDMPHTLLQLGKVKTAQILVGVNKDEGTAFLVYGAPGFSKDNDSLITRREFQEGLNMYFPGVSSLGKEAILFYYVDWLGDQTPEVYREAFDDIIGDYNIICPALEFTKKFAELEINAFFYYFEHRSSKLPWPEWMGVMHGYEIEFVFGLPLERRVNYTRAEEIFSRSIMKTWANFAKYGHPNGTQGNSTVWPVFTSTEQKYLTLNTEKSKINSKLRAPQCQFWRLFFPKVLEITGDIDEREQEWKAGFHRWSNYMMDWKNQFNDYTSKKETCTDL
Sequence of Acetylcholinesterase (Electrophorus electricus, UniProt O42275) (O42275 whole entry): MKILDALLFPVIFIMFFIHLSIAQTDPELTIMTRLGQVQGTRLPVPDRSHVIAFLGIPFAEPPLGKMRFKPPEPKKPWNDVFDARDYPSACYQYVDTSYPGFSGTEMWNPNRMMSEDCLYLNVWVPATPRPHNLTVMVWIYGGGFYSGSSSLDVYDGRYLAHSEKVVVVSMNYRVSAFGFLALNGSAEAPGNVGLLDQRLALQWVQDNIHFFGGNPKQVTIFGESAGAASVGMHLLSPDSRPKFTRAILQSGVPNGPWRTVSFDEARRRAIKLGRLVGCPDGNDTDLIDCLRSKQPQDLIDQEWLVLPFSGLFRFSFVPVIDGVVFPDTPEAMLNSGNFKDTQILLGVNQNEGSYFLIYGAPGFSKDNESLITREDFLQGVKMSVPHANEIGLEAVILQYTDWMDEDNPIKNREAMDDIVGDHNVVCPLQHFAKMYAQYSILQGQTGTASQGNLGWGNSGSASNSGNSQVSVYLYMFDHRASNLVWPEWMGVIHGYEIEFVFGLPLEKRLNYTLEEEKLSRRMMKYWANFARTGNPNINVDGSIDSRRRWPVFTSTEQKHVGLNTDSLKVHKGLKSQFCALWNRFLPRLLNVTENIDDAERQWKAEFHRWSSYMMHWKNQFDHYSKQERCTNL
Sequence of Acetylcholinesterase (Homo sapiens, UniProt P22303) (P22303 whole entry): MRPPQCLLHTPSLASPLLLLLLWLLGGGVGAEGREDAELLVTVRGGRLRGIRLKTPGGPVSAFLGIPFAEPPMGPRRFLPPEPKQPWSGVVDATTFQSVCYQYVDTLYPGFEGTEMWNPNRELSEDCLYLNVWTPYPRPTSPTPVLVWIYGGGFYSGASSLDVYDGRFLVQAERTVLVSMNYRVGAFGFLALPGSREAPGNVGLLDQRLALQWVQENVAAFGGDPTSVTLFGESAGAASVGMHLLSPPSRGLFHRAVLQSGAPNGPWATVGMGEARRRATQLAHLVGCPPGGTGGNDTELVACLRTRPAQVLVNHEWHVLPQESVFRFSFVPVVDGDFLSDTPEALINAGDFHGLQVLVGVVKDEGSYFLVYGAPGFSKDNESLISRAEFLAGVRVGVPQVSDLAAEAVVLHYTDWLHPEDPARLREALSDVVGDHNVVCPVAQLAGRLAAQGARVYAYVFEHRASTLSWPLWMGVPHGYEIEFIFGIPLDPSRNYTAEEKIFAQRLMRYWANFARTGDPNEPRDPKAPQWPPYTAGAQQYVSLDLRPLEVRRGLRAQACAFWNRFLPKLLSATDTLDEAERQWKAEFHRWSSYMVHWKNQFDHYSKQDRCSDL

Row | SMILES | inhibition at 10 µM [1] | Activity [2] | inhibition (Homo sapiens [3]) | inhibition at 2.5 µM [4] | Activity [5] | Activity [6] | Activity [7] | inhibition [8] | inhibition at 10 µM [9] | pIC50 [10] | inhibition (Homo sapiens [11]) | Activity [12] | pIC50 (Acetylcholinesterase [13]) | inhibition (Homo sapiens [14]) | pIC50 (Butyrylcholinesterase) | inhibition at 2.5 µM [15] | pIC50 (Acetylcholinesterase [16]) | Activity [17] | inhibition [18] | Activity [19] | further results
1 | COc1ccccc1CN(C)CCCCNC(=O)c1cc(O)c(C(=O)NCCCCN(C)Cc2ccccc2OC)cc1O | 57.5% | Non-Toxic | Dose-dependent effect | 32.9% | Non-Toxic | Non-Toxic | 0.64 equiv | 98.6% | 59.4% | 5.46 | inactive | Non-Toxic | 5.23 | Dose-dependent effect | 4.72 | 36.7% | 5.13 | 76.3% | 65.4% | 80.3% | –
2 | CCN(CCCNC(=O)c1cc(O)c(C(=O)NCCCN(CC)Cc2ccccc2OC)cc1O)Cc1ccccc1OC | 50.8% | Non-Toxic | Dose-dependent effect | 28.2% | Non-Toxic | Non-Toxic | 1.1 equiv | 98.2% | 41.1% | 5.62 | inactive | Non-Toxic | 4.94 | Dose-dependent effect | < 4.00 | 35% | 6.17 | 73.1% | 88.8% | 77.3% | Papp at 18 h, 100 ug/ml [20]: 42.3 nm/s
3 | O=C(O)c1cc(O)c(C(=O)O)cc1O | 12.5% | Non-Toxic | – | 5.9% | – | Non-Toxic | 4.7 equiv | 4.7% | 18.2% | – | – | – | < 4.00 | – | < 4.00 | 8.3% | < 4.00 | – | 8.1% | – | –
4 | O=C(O)c1ccccc1O [SALICYLIC ACID] | – | – | – | – | – | – | – | – | – | – | – | – | – | – | – | – | – | – | – | – | pIC50 (Acetylcholinesterase [21]): 3.46
5 | CCN(CCCCCCNC1=CC(=O)C(NCCCCCCN(CC)Cc2ccccc2OC)=CC1=O)Cc1ccccc1OC [MEMOQUIN] | – | – | – | – | – | – | 0.77 equiv | – | – | – | – | – | – | – | – | – | – | – | – | – | pIC50 (Acetylcholinesterase [22]): 8.81
6 | CC(C(=O)O)c1ccc(-c2ccccc2)c(F)c1 (stereo not drawn) [FLURBIPROFEN] | 23% | Non-Toxic | – | 9.6% | – | Non-Toxic | – | – | 30.3% | – | – | – | – | – | – | 11.8% | – | – | – | – | –
7 | CCN(CCCCCCNC(=O)c1cc(O)c(C(=O)NCCCCCCN(CC)Cc2ccccc2OC)cc1O)Cc1ccccc1OC | 63.3% | Non-Toxic | Dose-dependent effect | 20.6% | Non-Toxic | Non-Toxic | 1.43 equiv | 99.6% | 50.6% | 5.48 | inactive | Non-Toxic | 5.17 | Dose-dependent effect | < 4.00 | 33.3% | 5.77 | 85.3% | 89.9% | 83.8% | Papp at 18 h, 100 ug/ml [20]: 55.4 nm/s
